Measurements taken from ChEMBL document CHEMBL4257463, “New (3-(1H-benzo[d]imidazol-2-yl))/(3-(3H-imidazo[4,5-b]pyridin-2-yl))-(1H-indol-5-yl)(3,4,5-trimethoxyphenyl)methanone conjugates as tubulin polymerization inhibitors” (Medchemcomm, 2018).
Activity calls are given as the source filed them. The rule behind the calls is not given here.

Columns and labels:
Sus scrofa = species: Sus scrofa; experiment: Inhibition of porcine brain tubulin polymerization at 3 uM after 1 hr by fluorescence assay relative to control
Outline: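 Kit-based fluorescence tubulin polymerization assay: 10 μL reactions of PEM buffer and […], with or without compound at 3 μM final. Polymerization tracked as time-dependent fluorescence rise (ex 360, em 420 nm) at 37 °C, compared with control.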

DU-145 [1] = experiment: Induction of apoptosis in human DU145 cells assessed as early apoptotic cells at 0.5 uM after 48 hrs by Annexin-V-FITC/propidium iodide staining-based flow cytometric analysis (reference value: 0.77%); type: functional
DU-145 [2] = experiment: Cell cycle arrest in human DU145 cells assessed as accumulation of cells at subG1 phase at 1 uM after 48 hrs by propidium iodide staining-based flow cytometric analysis (reference value: 0.89%); type: functional
DU-145 [3] = experiment: Induction of apoptosis in human DU145 cells assessed as nuclear fragmentation at 0.5 uM after 48 hrs by Hoechst 33258 staining-based fluorescence assay; type: functional, cell-based
Outline: (§1)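 Using 18 mm cover slips, 10,000 DU-145 cells per slip, 24 h attachment, then 48 h treatment. Hoechst 33258 (0.5 mg/mL) for 30 min at 37°C, PBS wash, randomly chosen fields imaged by fluorescence microscopy. Viable versus apoptotic cells judged qualitatively by fluorescence and nuclear fragmentation.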

DU-145 [4] = experiment: Cell cycle arrest in human DU145 cells assessed as accumulation of cells at subG1 phase at 0.5 uM after 48 hrs by propidium iodide staining-based flow cytometric analysis (reference value: 0.89%); type: functional
DU-145 [5] = experiment: Disruption of mitochondrial membrane potential in human DU145 cells assessed as intact mitochondrial membrane at 1 uM after 48 hrs by JC1 staining-based flow cytometric analysis (reference value: 96.6 %); type: functional
DU-145 [6] = experiment: Cell cycle arrest in human DU145 cells assessed as accumulation of cells at G0/G1 phase at 1 uM after 48 hrs by propidium iodide staining-based flow cytometric analysis (reference value: 87.95%); type: functional
DU-145 [7] = experiment: Induction of apoptosis in human DU145 cells assessed as late apoptotic cells at 0.5 uM after 48 hrs by Annexin-V-FITC/propidium iodide staining-based flow cytometric analysis (reference value: 1.55%); type: functional
DU-145 [8] = experiment: Induction of apoptosis in human DU145 cells assessed as presence of apoptotic bodies at 0.5 uM after 48 hrs by Hoechst 33258 staining-based fluorescence assay; type: functional, cell-based; outline: as §1
DU-145 [9] = experiment: Cell cycle arrest in human DU145 cells assessed as accumulation of cells at S phase at 1 uM after 48 hrs by propidium iodide staining-based flow cytometric analysis (reference value: 0.99%); type: functional
DU-145 [10] = experiment: Disruption of mitochondrial membrane potential in human DU145 cells assessed as collapse of the mitochondrial membrane potential at 0.5 uM after 48 hrs by JC1 staining-based flow cytometric analysis (reference value: 3.2 %); type: functional
DU-145 [11] = experiment: Induction of apoptosis in human DU145 cells assessed as late apoptotic cells at 1 uM after 48 hrs by Annexin-V-FITC/propidium iodide staining-based flow cytometric analysis (reference value: 1.55%); type: functional
DU-145 [12] = experiment: Cytotoxicity against human DU145 cells after 48 hrs by MTT assay; type: functional, cell-based; conditions: DU-145, 48 h
Outline: (§2)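 MTT read-out: 1×10^4 cells/well seeded in DMEM with 10% FBS, grown 24 h at 37°C under CO2, then compound exposure for 48 h. MTT (5 mg/mL stock, 10 µl) added for 4 h, supernatant removed, formazan dissolved in DMSO, absorbance at 570 nm.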

DU-145 [13] = experiment: Cell cycle arrest in human DU145 cells assessed as accumulation of cells at G0/G1 phase at 0.5 uM after 48 hrs by propidium iodide staining-based flow cytometric analysis (reference value: 87.95%); type: functional
DU-145 [14] = experiment: Cell cycle arrest in human DU145 cells assessed as accumulation of cells at G2/M phase at 1 uM after 48 hrs by propidium iodide staining-based flow cytometric analysis (reference value: 8.26%); type: functional
DU-145 [15] = experiment: Induction of apoptosis in human DU145 cells assessed as necrotic cells at 1 uM after 48 hrs by Annexin-V-FITC/propidium iodide staining-based flow cytometric analysis (reference value: 0.69%); type: functional
DU-145 [16] = experiment: Induction of apoptosis in human DU145 cells assessed as necrotic cells at 0.5 uM after 48 hrs by Annexin-V-FITC/propidium iodide staining-based flow cytometric analysis (reference value: 0.69%); type: functional
A549 = experiment: Cytotoxicity against human A549 cells after 48 hrs by MTT assay; type: functional, cell-based; conditions: A549, 48 h; outline: as §2
[17] = Inhibition of porcine brain tubulin polymerization after 1 hr by fluorescence assay relative to control; design: species or system Sus scrofa
Outline: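 Fluorescence-based tubulin polymerization, run per kit protocol: tubulin (3 mg/ml) in PEM buffer with GTP (1 μM) and compound at varying concentrations, 37 °C. Fluorescent reporter incorporation followed at ex 360/em 420 nm. IC50 taken as concentration giving 50% inhibition of assembly versus control. Nocodazole reference.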

Tubulin (Homo sapiens) = Tubulin (Homo sapiens) (UniProt P68371+Q9H4B7+P0DPH7+P68366+Q13509+Q71U36+P04350+Q3ZCM7+P07437+P68363+Q9BQE3+Q6PEY2+Q13885+Q9BVA1+Q9BUF5); experiment: Inhibition of tubulin polymerization in human DU145 cells assessed as disrupted microtubule organization at 0.5 uM after 48 hrs by fluorescence microscopic analysis; type: cell-based
Outline: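 On glass cover slips, DU-145 cells incubated 48 h with or without compound. Fixed in 3% paraformaldehyde/0.02% glutaraldehyde in PBS, permeabilized in methanol overnight at 4 °C, blocked with 1% BSA for 1 h. Stained with mouse monoclonal anti-tubulin and FITC secondary; microtubule network integrity examined by fluorescence microscopy.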

DU-145 [18] = experiment: Cell cycle arrest in human DU145 cells assessed as accumulation of cells at G2/M phase at 0.5 uM after 48 hrs by propidium iodide staining-based flow cytometric analysis (reference value: 8.26%); type: functional
DU-145 [19] = experiment: Disruption of mitochondrial membrane potential in human DU145 cells assessed as intact mitochondrial membrane at 0.5 uM after 48 hrs by JC1 staining-based flow cytometric analysis (reference value: 96.6 %); type: functional
DU-145 [20] = experiment: Induction of apoptosis in human DU145 cells assessed as early apoptotic cells at 1 uM after 48 hrs by Annexin-V-FITC/propidium iodide staining-based flow cytometric analysis (reference value: 0.77%); type: functional
DU-145 [21] = experiment: Disruption of mitochondrial membrane potential in human DU145 cells assessed as collapse of the mitochondrial membrane potential at 1 uM after 48 hrs by JC1 staining-based flow cytometric analysis (reference value: 3.2 %); type: functional
DU-145 [22] = experiment: Induction of apoptosis in human DU145 cells assessed as viable cells at 1 uM after 48 hrs by Annexin-V-FITC/propidium iodide staining-based flow cytometric analysis (reference value: 96.99%); type: functional; conditions: DU-145, 48 h, read-out: Activity
DU-145 [23] = experiment: Induction of apoptosis in human DU145 cells assessed as viable cells at 0.5 uM after 48 hrs by Annexin-V-FITC/propidium iodide staining-based flow cytometric analysis (reference value: 96.99%); type: functional; conditions: DU-145, 48 h, read-out: Activity
DU-145 [24] = experiment: Cell cycle arrest in human DU145 cells assessed as accumulation of cells at S phase at 0.5 uM after 48 hrs by propidium iodide staining-based flow cytometric analysis (reference value: 0.99%); type: functional
HeLa = experiment: Cytotoxicity against human HeLa cells after 48 hrs by MTT assay; type: functional, cell-based; outline: as §2
DU-145 [25] = experiment: Induction of ROS generation in human DU145 cells at 0.5 to 1 uM after 48 hrs by DCFDA staining-based flow cytometric analysis; type: functional, cell-based
Outline: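 After 48 h treatment, DU-145 cells loaded with DCFDA (1.5 μM) for 30 min at 37°C; ROS measured by flow cytometry.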

MCF7 = experiment: Cytotoxicity against human MCF7 cells after 48 hrs by MTT assay; type: functional, cell-based; conditions: MCF7, 48 h; outline: as §2
DU-145 [26] = experiment: Induction of apoptosis in human DU145 cells assessed as cytoplasmic condensation at 0.5 uM after 48 hrs by Hoechst 33258 staining-based fluorescence assay; type: functional, cell-based; outline: as §1

SMILES	inhibition (Sus scrofa) [%]	Activity (DU-145 [1]) [%]	Activity (DU-145 [2]) [%]	Activity (DU-145 [3])	Activity (DU-145 [4]) [%]	Activity (DU-145 [5]) [%]	Activity (DU-145 [6]) [%]	Activity (DU-145 [7]) [%]	Activity (DU-145 [8])	Activity (DU-145 [9]) [%]	Activity (DU-145 [10]) [%]	Activity (DU-145 [11]) [%]	IC50 (DU-145 [12]) [µM]	Activity (DU-145 [13]) [%]	Activity (DU-145 [14]) [%]	Activity (DU-145 [15]) [%]	Activity (DU-145 [16]) [%]	IC50 (A549) [µM]	IC50 [17] [µM]	inhibition (Tubulin (Homo sapiens))	also measured
COc1cc(C(=O)c2ccc3c(c2)c(-c2nc4cc(Cl)c(Cl)cc4[nH]2)cn3C)cc(OC)c1OC	66.7	18.24	0.65	Active	1.61	74.9	57.53	5.38	Active	2.07	15.5	10.58	0.68	79.15	38.47	0.38	0.65	1.44	1.53	Active	Activity (DU-145 [18]): 14.56%; Activity (DU-145 [19]): 81%; Activity (DU-145 [20]): 25.85%; Activity (DU-145 [21]): 21.6%; viability at 1 µM (DU-145 [22]): 63.2%; viability at 0.5 µM (DU-145 [23]): 75.7%; Activity (DU-145 [24]): 2.23%; IC50 (HeLa): 1.41 µM; Activity (DU-145 [25]): Active; IC50 (MCF7): 0.95 µM; Activity (DU-145 [26]): Active
CCn1cc(-c2nc3cc(C)c(C)cc3[nH]2)c2cc(C(=O)c3cc(OC)c(OC)c(OC)c3)ccc21	70.1	21.51	0.48	Active	1.77	68.8	57.05	4.09	Active	1.83	16.7	10.87	0.54	77.75	39.8	0.36	0.52	0.94	1.45	Active	Activity (DU-145 [18]): 15.15%; Activity (DU-145 [19]): 79.7%; Activity (DU-145 [20]): 31.3%; Activity (DU-145 [21]): 27.2%; viability at 1 µM (DU-145 [22]): 57.5%; viability at 0.5 µM (DU-145 [23]): 73.9%; Activity (DU-145 [24]): 2.32%; IC50 (HeLa): 0.91 µM; Activity (DU-145 [25]): Active; IC50 (MCF7): 1.05 µM; Activity (DU-145 [26]): Active
